Laboratory results: ChEMBL document CHEMBL4699411, “A3- and A2B-nitrocorroles: synthesis and antiviral activity evaluation against human cytomegalovirus infection” (RSC Med Chem, 2020)
Active and inactive are the calls of the source. No cut-off for these calls is given here.

Key:
[1] = Cytotoxicity against human ARPE-19 cells assessed as reduction in nuclei count measured after 10 days for Hoechst 33342 staining based microscopic analysis; assay type: cell-based; details: time 10 day
Procedure, shortened: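 ARPE-19 epithelial cells seeded at 8k/well in complete DMEM with 10% FBS and treated with increasing compound concentrations 24 h later. Incubated 10 days at 37 °C. Formalin-fixed, stained with Hoechst 33342 (1 μg mL–1), and nuclei counted by high-content imaging. Counts normalized to DMSO wells. CC50 is the concentration reducing nuclei count by 50%. Mean of two wells ± SD.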

[2] = Cytotoxicity against human MRC5 cells assessed as reduction in nuclei count measured after 6 days for Hoechst 33342 staining based microscopic analysis; assay type: cell-based; details: time 6 day
Procedure, shortened: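 MRC-5 fibroblasts seeded at 8k/well in complete DMEM with 10% FBS and treated 24 h later with increasing compound concentrations. Incubated 6 days at 37 °C, 5% CO2. Formalin-fixed, Hoechst 33342 (1 μg mL–1) stained, and nuclei counted by high-content imaging. Counts normalized to DMSO wells. CC50 is the concentration halving the nuclei count. Mean of two wells ± SD.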

Human betaherpesvirus 5 [3] = assay: Antiviral activity against Human cytomegalovirus infected in MRC5 cells measured after 6 days by fluorescence based microscopic analysis; assay type: functional, cell-based
Procedure, shortened: (§1)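 MRC-5 primary fibroblasts in phenol red-free DMEM with 10% FBS were seeded 8k/well. At 24 h they were treated with compound, infected with hCMV ANCHOR at MOI 1, and fixed 6 days post infection. High-content imaging gave infection rate (fluorescent/total cells) and replication (integrated ANCHOR spot intensity) over ≥1000 cells/well, normalized to DMSO; mean of three wells ± SD.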

Human betaherpesvirus 5 [4] = assay: Antiviral activity against Human cytomegalovirus infected in ARPE-19 cells measured after 10 days by fluorescence based microscopic analysis; assay type: functional, cell-based
Procedure, shortened: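 Cells were ARPE-19 in phenol red-free DMEM with 10% FBS, seeded 8k/well. At 24 h they received a range of compound concentrations and hCMV ANCHOR at MOI 10, then were fixed 10 days post infection. Imaging scored infection rate (fluorescent/total cells) and ANCHOR spot intensity over ≥1000 cells/well, normalized to DMSO and used to derive IC50; mean of three wells ± SD.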

[5] = Selectivity index, ratio of CC50 for human ARPE-19 cells assessed as reduction in nuclei count measured after […] 33342 staining based microscopic analysis to EC50 Human cytomegalovirus infected in ARPE-19 cells measured after 10 days by microscopic analysis; assay type: toxicity, cell-based; details: read-out: Ratio CC50/EC50
Procedure, shortened: (§2)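 CC50 comes from Hoechst nuclei counts after compound treatment, normalized to DMSO. IC50 comes from hCMV ANCHOR infection at MOI 1 in MRC-5 (read 6 dpi) or MOI 10 in ARPE-19 (read 10 dpi). Infection rate is fluorescent cells over total cells, from at least 1000 cells per well, in triplicate wells. SI is CC50 divided by IC50.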

[6] = Selectivity index, ratio of CC50 for human MRC5 cells assessed as reduction in nuclei count measured after 6 days for Hoechst 33342 staining based microscopic analysis to EC50 Human cytomegalovirus infected in MRC5 cells measured after 6 days by microscopic analysis; assay type: toxicity, cell-based; details: time 6 day, read-out: Ratio CC50/EC50; procedure, shortened: as §2
Human betaherpesvirus 5 [7] = assay: Antiviral activity against Human cytomegalovirus harboring ANCHOR infected in MRC5 cells assessed as reduction in viral infection at measured after 6 days by microscopic analysis relative to control; assay type: functional, cell-based; details: time 6.0 day; procedure, shortened: as §1
Human betaherpesvirus 5 [8] = assay: Antiviral activity against Human cytomegalovirus harboring ANCHOR infected in ARPE-19 cells assessed as reduction in viral infection measured after 10 days by microscopic analysis relative to control; details: time 10.0 day
Human betaherpesvirus 5 [9] = assay: Antiviral activity against Human cytomegalovirus infected in MRC5 cells assessed as reduction in viral plaque at 1.25 uM measured after 6 days by microscopic analysis; assay type: functional, cell-based; details: time 6.0 day
Procedure, shortened: (§3)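 MRC-5 fibroblasts seeded at 8k cells/well and infected 24 h later with fluorescent hCMV ANCHOR strain at MOI 1, with compound added at increasing concentrations. Cultured 6 days, fixed with formalin, nuclei stained with Hoechst, and imaged by high-content microscopy. Fluorescent plaques and replication centres were scored against DMSO-treated cells.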

Human betaherpesvirus 5 [10] = assay: Antiviral activity against Human cytomegalovirus infected in MRC5 cells assessed as reduction in viral plaque at 0.3 uM measured after 6 days by microscopic analysis; assay type: functional, cell-based; details: time 6.0 day; procedure, shortened: as §3
[11] = Human betaherpesvirus 5, ARPE-19, 240 h, read-out: IC50
[12] = Human betaherpesvirus 5, MRC5, 144 h, read-out: IC50

Row | SMILES | CC50 at 240 h [1] | CC50 at 144 h [2] | IC50 (Human betaherpesvirus 5 [3]; mrc5) | IC50 (Human betaherpesvirus 5 [4]; arpe-19) | IC50 (Human betaherpesvirus 5 [4]; [11]) | selectivity ratio [5] | IC50 (Human betaherpesvirus 5 [3]; [12]) | selectivity ratio at 144 h [6] | Activity (Human betaherpesvirus 5 [7]) | Activity (Human betaherpesvirus 5 [8]) | Activity (Human betaherpesvirus 5 [9]) | Activity (Human betaherpesvirus 5 [10])
1 | CN(C)c1ccc(-c2c3nc(c4ccc([nH]4)c(-c4ccc(N(C)C)cc4[N+](=O)[O-])c4ccc([nH]4)c(-c4ccc(N(C)C)cc4[N+](=O)[O-])c4ccc2[nH]4)C=C3)c([N+](=O)[O-])c1 | > 50 µM | > 50 µM | Not Active | Not Active | – | – | – | – | – | – | – | –
2 | O=[N+]([O-])c1cccc(-c2c3nc(c4ccc([nH]4)c(-c4cccc([N+](=O)[O-])c4)c4ccc([nH]4)c(-c4ccccc4)c4ccc2[nH]4)C=C3)c1 | > 50 µM | > 50 µM | Not Active | Not Active | – | – | – | – | – | – | – | –
3 | O=[N+]([O-])c1cc(-c2c3nc(c4ccc([nH]4)c(-c4ccc(F)c([N+](=O)[O-])c4)c4ccc([nH]4)c(-c4ccc(F)c([N+](=O)[O-])c4)c4ccc2[nH]4)C=C3)ccc1F | > 50 µM | > 50 µM | Not Active | Not Active | – | – | – | – | – | – | – | –
4 | O=[N+]([O-])c1cccc(-c2c3nc(c4ccc([nH]4)c(-c4cccc([N+](=O)[O-])c4)c4ccc([nH]4)c(-c4ccc(F)c([N+](=O)[O-])c4)c4ccc2[nH]4)C=C3)c1 | > 50 µM | > 50 µM | Not Active | – | 5 µM | > 10 | – | – | – | – | – | –
5 | O=[N+]([O-])c1ccc(F)c(-c2c3nc(c4ccc([nH]4)c(-c4c(F)ccc([N+](=O)[O-])c4F)c4ccc([nH]4)c(-c4c(F)ccc([N+](=O)[O-])c4F)c4ccc2[nH]4)C=C3)c1F | 9.8 µM | 8.77 µM | – | – | 0.31 µM | 31.6 | 0.86 µM | 10.2 | – | – | – | –
6 | O=[N+]([O-])c1cc(F)ccc1-c1c2nc(c3ccc([nH]3)c(-c3ccc(F)cc3[N+](=O)[O-])c3ccc([nH]3)c(-c3ccc(F)cc3[N+](=O)[O-])c3ccc1[nH]3)C=C2 | > 50 µM | > 50 µM | – | – | 4.3 µM | > 11 | 3 µM | > 16 | Dose-dependent effect | Dose-dependent effect | – | –
7 | O=[N+]([O-])c1cc(F)cc(-c2c3nc(c4ccc([nH]4)c(-c4cc(F)cc([N+](=O)[O-])c4)c4ccc([nH]4)c(-c4cc(F)ccc4[N+](=O)[O-])c4ccc2[nH]4)C=C3)c1 | 16.5 µM | 18 µM | Not Active | – | 0.32 µM | 51 | – | – | – | – | – | –
8 | O=[N+]([O-])c1cc(F)cc(-c2c3ccc([nH]3)c(-c3cc(F)ccc3[N+](=O)[O-])c3nc(c4ccc([nH]4)c(-c4cc(F)ccc4[N+](=O)[O-])c4ccc2[nH]4)C=C3)c1 | > 50 µM | > 50 µM | – | – | 0.22 µM | > 227 | 2 µM | > 25 | Dose-dependent effect | Dose-dependent effect | Active | Active
9 | O=[N+]([O-])c1ccc(Cl)cc1-c1c2nc(c3ccc([nH]3)c(-c3cc(Cl)ccc3[N+](=O)[O-])c3ccc([nH]3)c(-c3cc(Cl)ccc3[N+](=O)[O-])c3ccc1[nH]3)C=C2 | > 50 µM | > 50 µM | Not Active | Not Active | – | – | – | – | – | – | – | –
10 | O=[N+]([O-])c1ccc(-c2c3nc(c4ccc([nH]4)c(-c4ccc([N+](=O)[O-])cc4F)c4ccc([nH]4)c(-c4ccc([N+](=O)[O-])cc4F)c4ccc2[nH]4)C=C3)c(F)c1 | 5.3 µM | 3.4 µM | – | – | 0.25 µM | 21.2 | 0.7 µM | 4.5 | – | – | – | –
11 | O=[N+]([O-])c1cc(F)cc(-c2c3nc(c4ccc([nH]4)c(-c4cc(F)cc([N+](=O)[O-])c4)c4ccc([nH]4)c(-c4cc(F)cc([N+](=O)[O-])c4)c4ccc2[nH]4)C=C3)c1 | > 50 µM | > 50 µM | Not Active | – | 1.9 µM | > 26 | – | – | – | – | – | –
12 | O=[N+]([O-])c1ccc(F)cc1-c1c2nc(c3ccc([nH]3)c(-c3cc(F)ccc3[N+](=O)[O-])c3ccc([nH]3)c(-c3cc(F)ccc3[N+](=O)[O-])c3ccc1[nH]3)C=C2 | > 50 µM | > 50 µM | – | – | 5.2 µM | > 10 | 7.1 µM | > 7 | – | – | – | –
13 | O=[N+]([O-])c1ccc(-c2c3nc(c4ccc([nH]4)c(-c4ccc([N+](=O)[O-])c(F)c4)c4ccc([nH]4)c(-c4ccc([N+](=O)[O-])c(F)c4)c4ccc2[nH]4)C=C3)cc1F | > 50 µM | > 50 µM | Not Active | Not Active | – | – | – | – | – | – | – | –
14 | O=[N+]([O-])c1cc(-c2c3nc(c4ccc([nH]4)c(-c4cc([N+](=O)[O-])c(Br)cc4F)c4ccc([nH]4)c(-c4cc([N+](=O)[O-])c(Br)cc4F)c4ccc2[nH]4)C=C3)c(F)cc1Br | > 50 µM | > 50 µM | Not Active | Not Active | – | – | – | – | – | – | – | –
15 | O=[N+]([O-])c1cc(C(F)(F)F)ccc1-c1c2nc(c3ccc([nH]3)c(-c3ccc(C(F)(F)F)cc3[N+](=O)[O-])c3ccc([nH]3)c(-c3ccc(C(F)(F)F)cc3[N+](=O)[O-])c3ccc1[nH]3)C=C2 | > 50 µM | > 50 µM | – | – | 5 µM | > 10 | 2.8 µM | > 17 | – | – | – | –
